Laboratory results published in ChEMBL document CHEMBL1125042, “Hypolipidemic activity of rifamycin derivatives” (J Med Chem, 1990).
≈ marks a conversion by molar mass, not a printed value.

What was measured:
Rattus norvegicus [1] = assay: Hypolipidemic activity was determined in male rats, and serum cholesterol level was determined at 100 mg/kg
Rattus norvegicus [2] = assay: Hypolipidemic activity was determined in male rats, and low-density lipoprotein level was determined at 30 mg/kg
Rattus norvegicus [3] = assay: Hypolipidemic activity was determined in male rats, cholesterol was determined in high-density lipoproteins at 30 mg/kg; assay type: functional, organism-based; design: dose 30 mg/kg
Method in brief: (§1)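 Groups of eight male Wistar rats (200–230 g) dosed orally in PEG 400, either daily for 7 days (killed 24 h after the last dose) or for 4 days with a second dose on day 4 (killed 16 h later). Fasted 16 h. Paired sera pooled, lipoproteins separated by ultracentrifugation (1.006 and 1.040 g/cm³), HDL taken as the infranatant. Cholesterol measured enzymatically; % vs vehicle, mean ± SEM of four pools.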

Rattus norvegicus [4] = assay: Hypolipidemic activity was determined in male rats, cholesterol was determined in high-density lipoproteins at 100 mg/kg; assay type: functional, organism-based; design: dose 100 mg/kg
Method in brief: as §1

Rattus norvegicus [5] = assay: Compound was tested for hypolipidemic activity in male rats, cholesterol level was determined in serum at 30 mg/kg; assay type: functional, organism-based; design: dose 30 mg/kg
Method in brief: (§2)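 Male Wistar rats (200–230 g), eight per group, were dosed orally in PEG 400 at 8 a.m. for 4 days, plus a second dose at 4 p.m. on day 4. Rats were fasted 16 h and killed 16 h after the last dose. Sera from pairs of rats were pooled. LDL (up to 1.040 g/cm³) was separated by ultracentrifugation and the HDL infranatant taken. Cholesterol was measured enzymatically. Results are % versus vehicle control, mean ± SEM of four pools, Student's t test.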

Rattus norvegicus [6] = assay: Hypolipidemic activity was determined in male rats, cholesterol was determined in low-density lipoproteins at 100 mg/kg; assay type: functional, organism-based; design: dose 100 mg/kg
Method in brief: as §1

Rattus norvegicus [7] = assay: Hypolipidemic activity was determined by measuring the % serum HDL in hypercholesterolemic RICO rat at a dose of 30 mg/kg; assay type: functional, organism-based; design: dose 30 mg/kg
Method in brief: (§3)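 Genetically hypercholesterolemic RICO rats (Tif:RAI,f,SPF) were dosed orally for 7 days. Sera were collected after a 16 h fast and pooled in pairs. LDL (1.006–1.040 g/cm³) and HDL infranatant were separated by ultracentrifugation. Cholesterol and triglycerides were measured enzymatically. Results are % change versus vehicle control, mean ± SEM of four pools.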

Rattus norvegicus [8] = assay: Hypolipidemic activity was determined by measuring the % serum triglycerides in hypercholesterolemic RICO rat at a dose of 3 mg/kg; assay type: functional, organism-based; design: dose 3 mg/kg
Method in brief: as §3

Rattus norvegicus [9] = assay: Tested for hypolipidemic activity in male rats, cholesterol was determined in serum at 20 mg/kg; assay type: functional
Method in brief: as §1

Rattus norvegicus [10] = assay: Hypolipidemic activity was determined by measuring the % serum cholesterol in hypercholesterolemic RICO rat at a dose of 3 mg/kg; assay type: functional, organism-based; design: dose 3 mg/kg
Method in brief: as §3

Rattus norvegicus [11] = assay: Hypolipidemic activity was determined by measuring the % serum HDL in hypercholesterolemic RICO rat at a dose of 10 mg/kg; assay type: functional, organism-based; design: dose 10 mg/kg
Method in brief: as §3

Rattus norvegicus [12] = assay: Hypolipidemic activity was determined by measuring the % serum LDL-cholesterol in hypercholesterolemic RICO rat at a dose of 30 mg/kg; assay type: functional, organism-based; design: dose 30 mg/kg
Method in brief: as §3

Rattus norvegicus [13] = assay: Hypolipidemic activity was determined by measuring the % serum cholesterol in normal rat at a dose of 3 mg/kg; assay type: functional, organism-based; design: dose 3 mg/kg
Method in brief: (§4)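 Normal male Wistar rats (200–230 g), eight per group, were dosed orally in PEG 400 once daily for 7 days. They were fasted 16 h and killed 24 h after the last dose. Serum from pairs was pooled and LDL/HDL fractions were ultracentrifuged. Cholesterol and triglycerides were measured enzymatically. Results are % versus vehicle control, mean ± SEM of four pools, Student's t test.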

Rattus norvegicus [14] = assay: Tested for hypolipidemic activity in male rats, cholesterol was determined in serum at 10 mg/kg; assay type: functional
Method in brief: as §1

Rattus norvegicus [15] = assay: Hypolipidemic activity was determined in male rats, and low-density lipoprotein level was determined at 10 mg/kg; assay type: functional
Method in brief: as §2

Staphylococcus aureus = assay: Antibacterial activity against Staphylococcus aureus 10B; assay type: functional
Method in brief: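 Agar dilution on DST agar with 2-fold drug dilutions. Inoculum of 10⁴ viable S. aureus 10B was taken from liquid-nitrogen stock, thawed 30 min and not subcultured. It was applied by multipoint replicator and incubated overnight at 37 °C. MIC is the lowest concentration inhibiting growth relative to control cultures.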

Rattus norvegicus [16] = assay: Hypolipidemic activity was determined by measuring the % serum triglycerides in normal rat at a dose of 30 mg/kg; assay type: functional, organism-based; design: dose 30 mg/kg
Method in brief: as §4

Rattus norvegicus [17] = assay: Hypolipidemic activity was determined by measuring the % serum cholesterol in hypercholesterolemic RICO rat at a dose of 30 mg/kg; assay type: functional, organism-based; design: dose 30 mg/kg
Method in brief: as §3

Rattus norvegicus [18] = assay: Hypolipidemic activity was determined by measuring the % serum cholesterol in normal rat at a dose of 30 mg/kg; assay type: functional, organism-based; design: dose 30 mg/kg
Method in brief: as §4

Rattus norvegicus [19] = assay: Hypolipidemic activity was determined by measuring the % serum triglycerides in normal rat at a dose of 1 mg/kg; assay type: functional, organism-based; design: dose 1 mg/kg
Method in brief: as §4

Rattus norvegicus [20] = assay: Hypolipidemic activity was determined by measuring the % serum cholesterol in normal rat at a dose of 10 mg/kg; assay type: functional, organism-based; design: dose 10 mg/kg
Method in brief: as §4

Rattus norvegicus [21] = assay: Hypolipidemic activity was determined by measuring the % serum triglycerides in hypercholesterolemic RICO rat at a dose of 30 mg/kg; assay type: functional, organism-based; design: dose 30 mg/kg
Method in brief: as §3

Rattus norvegicus [22] = assay: Hypolipidemic activity was determined in male rats, and high-density lipoprotein level was determined at 10 mg/kg; assay type: functional
Method in brief: as §2

Rattus norvegicus [23] = assay: Hypolipidemic activity was determined by measuring the % serum LDL in normal rat at a dose of 30 mg/kg; assay type: functional, organism-based; design: dose 30 mg/kg
Method in brief: as §4

Rattus norvegicus [24] = assay: Hypolipidemic activity was determined by measuring the % serum HDL in normal rat at a dose of 3 mg/kg; assay type: functional, organism-based; design: dose 3 mg/kg
Method in brief: as §4

Rattus norvegicus [25] = assay: Hypolipidemic activity was determined by measuring the % serum LDL-cholesterol in hypercholesterolemic RICO rat at a dose of 3 mg/kg; assay type: functional, organism-based; design: dose 3 mg/kg
Method in brief: as §3

Rattus norvegicus [26] = assay: Hypolipidemic activity was determined by measuring the % serum LDL in normal rat at a dose of 1 mg/kg; assay type: functional, organism-based; design: dose 1 mg/kg
Method in brief: as §4

[27] = Inhibitory activity against RNA polymerase was determined; design: species or system Escherichia coli
Method in brief: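 E. coli DNA-dependent RNA polymerase inhibition measured in vitro on ether-extracted, permeabilized E. coli cells.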

Rattus norvegicus [28] = assay: Hypolipidemic activity was determined by measuring the % serum HDL in normal rat at a dose of 30 mg/kg; assay type: functional, organism-based; design: dose 30 mg/kg
Method in brief: as §4

Rattus norvegicus [29] = assay: Hypolipidemic activity was determined by measuring the % serum cholesterol in hypercholesterolemic RICO rat at a dose of 10 mg/kg; assay type: functional, organism-based; design: dose 10 mg/kg
Method in brief: as §3

Rattus norvegicus [30] = assay: Hypolipidemic activity was determined by measuring the % serum HDL in hypercholesterolemic RICO rat at a dose of 3 mg/kg; assay type: functional, organism-based; design: dose 3 mg/kg
Method in brief: as §3

Rattus norvegicus [31] = assay: Hypolipidemic activity was determined by measuring the % serum LDL-cholesterol in hypercholesterolemic RICO rat at a dose of 10 mg/kg; assay type: functional, organism-based; design: dose 10 mg/kg
Method in brief: as §3

Rattus norvegicus [32] = assay: Hypolipidemic activity was determined by measuring the % serum HDL in normal rat at a dose of 1 mg/kg; assay type: functional, organism-based; design: dose 1 mg/kg
Method in brief: as §4

Rattus norvegicus [33] = assay: Hypolipidemic activity was determined by measuring the % serum triglycerides in normal rat at a dose of 3 mg/kg; assay type: functional, organism-based; design: dose 3 mg/kg
Method in brief: as §4

Rattus norvegicus [34] = assay: Hypolipidemic activity was determined by measuring the % serum LDL in normal rat at a dose of 3 mg/kg; assay type: functional, organism-based; design: dose 3 mg/kg
Method in brief: as §4

Rattus norvegicus [35] = assay: Hypolipidemic activity was determined by measuring the % serum LDL in normal rat at a dose of 10 mg/kg; assay type: functional, organism-based; design: dose 10 mg/kg
Method in brief: as §4

Rattus norvegicus [36] = assay: Hypolipidemic activity was determined by measuring the % serum HDL in normal rat at a dose of 10 mg/kg; assay type: functional, organism-based; design: dose 10 mg/kg
Method in brief: as §4

Rattus norvegicus [37] = assay: Hypolipidemic activity was determined by measuring the % serum cholesterol in normal rat at a dose of 1 mg/kg; assay type: functional, organism-based; design: dose 1 mg/kg
Method in brief: as §4

Rattus norvegicus [38] = assay: Hypolipidemic activity was determined by measuring the % serum triglycerides in normal rat at a dose of 10 mg/kg; assay type: functional, organism-based; design: dose 10 mg/kg
Method in brief: as §4

Rattus norvegicus [39] = assay: Hypolipidemic activity was determined by measuring the % serum triglycerides in hypercholesterolemic RICO rat at a dose of 10 mg/kg; assay type: functional, organism-based; design: dose 10 mg/kg
Method in brief: as §3

Rattus norvegicus [40] = assay: Hypolipidemic activity was determined in male rats, and low-density lipoprotein level was determined at 20 mg/kg; assay type: functional
Method in brief: as §2

Rattus norvegicus [41] = assay: Hypolipidemic activity was determined in male rats, and high-density lipoprotein level was determined at 20 mg/kg; assay type: functional
Method in brief: as §2

CCOC(=O)C(C)(C)Oc1ccc(Cl)cc1
Serum cholesterol (Rattus norvegicus [1]): -30% | Serum LDL-cholesterol (Rattus norvegicus [2]): -8% | Serum HDL-cholesterol (Rattus norvegicus [3]): -13% | Serum HDL-cholesterol (Rattus norvegicus [4]): -34% | Serum cholesterol (Rattus norvegicus [5]): -15% | Serum LDL-cholesterol (Rattus norvegicus [6]): 14%

COC1/C=C/OC2(C)Oc3c(C)c(O)c4c(O)c(c(N5CCN(Cc6c(C)cc(C)cc6C)CC5)c(O)c4c3C2=O)NC(=O)/C(C)=C\C=C\C(C)C(O)C(C)C(O)C(C)C(OC(C)=O)C1C (configuration not stated)
Serum HDL-cholesterol (Rattus norvegicus [7]): -72% | Serum triglyceride (Rattus norvegicus [8]): 8% | Activity (Rattus norvegicus [9]): -63% | Serum cholesterol (Rattus norvegicus [10]): -8% | Serum HDL-cholesterol (Rattus norvegicus [11]): -30% | Serum LDL-cholesterol (Rattus norvegicus [12]): -68% | Serum cholesterol (Rattus norvegicus [13]): -11% | Activity (Rattus norvegicus [14]): -35% | Activity (Rattus norvegicus [15]): -43% | MIC (Staphylococcus aureus): 0.01 µg/mL (≈ 0.0109 µM) | Serum triglyceride (Rattus norvegicus [16]): -50% | Serum cholesterol (Rattus norvegicus [17]): -65% | Serum cholesterol (Rattus norvegicus [18]): -72% | Serum triglyceride (Rattus norvegicus [19]): 11% | Serum cholesterol (Rattus norvegicus [20]): -42% | Serum triglyceride (Rattus norvegicus [21]): -55% | Activity (Rattus norvegicus [22]): -38% | Serum LDL-cholesterol (Rattus norvegicus [23]): -64% | Serum HDL-cholesterol (Rattus norvegicus [24]): -14% | Serum LDL-cholesterol (Rattus norvegicus [25]): -29% | Serum LDL-cholesterol (Rattus norvegicus [26]): -11% | IC50 [27]: 0.3 µg/mL (≈ 0.328 µM) | Serum HDL-cholesterol (Rattus norvegicus [28]): -69% | Serum cholesterol (Rattus norvegicus [29]): -30% | Serum HDL-cholesterol (Rattus norvegicus [30]): -7% | Serum LDL-cholesterol (Rattus norvegicus [31]): -42% | Serum HDL-cholesterol (Rattus norvegicus [32]): -8% | Serum triglyceride (Rattus norvegicus [33]): -3% | Serum LDL-cholesterol (Rattus norvegicus [34]): -28% | Serum LDL-cholesterol (Rattus norvegicus [35]): -53% | Serum HDL-cholesterol (Rattus norvegicus [36]): -46% | Serum cholesterol (Rattus norvegicus [37]): 0% | Serum triglyceride (Rattus norvegicus [38]): -18% | Serum triglyceride (Rattus norvegicus [39]): -17% | Activity (Rattus norvegicus [40]): -79% | Activity (Rattus norvegicus [41]): -58%
